How the values were obtained:
[1] = Size of nanoparticles by DLS and TEM; format: physicochemical; conditions: fresh NPs, 99% water content (H2O:DMSO 99:1), 20 μM
Method in brief: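 Peptide in DMSO was diluted with DMSO/deionized water mixtures to give a range of water contents. Nanoparticle formation was checked by UV–vis absorption and fluorescence spectra. Freshly made nanoparticles (99% water, 20 μM) were sized by DLS and by TEM with uranyl acetate staining.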

[2] = biological target: Soluble extracellular domain of HER2 protein (Homo sapiens, UniProt P04626); assay: Fibrillar transformation of NPs on interaction with HER2 protein; conditions: TEM/DLS, over 24 h, HER2 protein/peptide ligand 1:1000
Method in brief: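 Soluble HER2 extracellular domain (HEK 293-expressed) was added to fresh nanoparticles (99% water, 20 μM) at a HER2/peptide ligand ratio of 1:1000. At 0.5, 6 and 24 h, samples were taken for DLS size and zeta potential, CD, and TEM with uranyl acetate staining. Bis-pyrene AIE fluorescence was followed over time to track transformation.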

[3] = system: MCF-7/C6 HER2+ breast cancer; assay: In vivo therapeutic effect, MCF-7/C6 xenograft; parameters: species or system Balb/c nude mice; conditions: 8 mg/kg i.v., 8 times q.o.d., n = 8 per group
Method in brief: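 Balb/c nude mice bearing s.c. flank MCF-7/C6 tumours (5×10^6 cells) were randomised into five groups 10 days after inoculation. Groups received PBS or test nanoparticles i.v. every 48 h. Tumour volume and body weight were measured twice weekly over the 40-day treatment, and survival was followed. Data are mean ± s.d.; t-test or ANOVA.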

MCF-7/C6 tumour tissue = assay: Tumour tissue analysis after three injections; format: in vivo, Balb/c nude mice; conditions: 3 consecutive q.o.d. injections, 8 mg/kg, n = 6
Method in brief: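 MCF-7/C6 tumour-bearing Balb/c nude mice were sacrificed after three i.v. injections given every other day. Excised tumours were processed for H&E staining, Ki-67 staining, fluorescence imaging of sections and high-magnification TEM.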

| Substance | diameter of nanoparticles [1] | structural transformation after treatment with HER2 protein [2] | time within which all mice died [3] [days] | cell kill in tumour sections (H&E) (MCF-7/C6 tumour tissue) |
| --- | --- | --- | --- | --- |
| BP-FFVLK-PEG1000 [NPs3] | 25–60 nm | did not reveal any significant changes | ≤ 57 | No significant cell kill was detected |
| BP-GGAAK-PEG1000 [NPs4] | around 20 nm | did not reveal any significant changes | ≤ 60 | No significant cell kill was detected |
